Bioassay records as filed in PubChem.
This is a sample that favours compounds with a hit; in the whole collection about 1.9% have one here.
CHRM4 agonist = agonists of human muscarinic M4 receptor (CHRM4); P08173; CHO-K1 hM4/Gqi5, Fluo-8 calcium fluorescence; vehicle 0%, full acetylcholine response 100%; activation, % at 3 µM; 360,000 tested, 0.14% active;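 active means activation above the run mean over all test wells plus 3 SD, cut at about 32% in these data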;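 further: peak over basal fluorescence ratio per well then scaled between controls; 0% = DMSO wells and 100% = acetylcholine at EC100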
Target sequence (P08173 whole entry, looked up): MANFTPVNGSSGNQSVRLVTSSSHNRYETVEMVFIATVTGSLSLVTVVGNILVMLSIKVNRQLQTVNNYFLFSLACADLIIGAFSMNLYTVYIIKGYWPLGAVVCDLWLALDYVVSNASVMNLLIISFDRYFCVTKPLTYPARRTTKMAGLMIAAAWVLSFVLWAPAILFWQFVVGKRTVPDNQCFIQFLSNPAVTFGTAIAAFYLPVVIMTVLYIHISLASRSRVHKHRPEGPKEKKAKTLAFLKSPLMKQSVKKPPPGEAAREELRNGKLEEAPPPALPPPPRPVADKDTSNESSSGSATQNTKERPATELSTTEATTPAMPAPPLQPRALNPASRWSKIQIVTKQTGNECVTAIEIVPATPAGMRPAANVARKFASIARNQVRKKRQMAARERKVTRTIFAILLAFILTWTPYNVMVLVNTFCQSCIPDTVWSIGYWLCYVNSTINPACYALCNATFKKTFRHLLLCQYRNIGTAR
M4 PAM = CHRM4 positive allosteric modulation | P08173 | CHO-K1 hM4/Gqi5, Fluo-8 calcium fluorescence, ACh EC20; 0% = ACh EC20, 100% = maximal ACh | activation, % at 3 µM | 360,000 tested, 0.4% active;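 active means activation above its plate's cutoff, the mean activation of sample wells plus 3 SD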
M5 antag = antagonists of human muscarinic M5 receptor (CHRM5). P08912. CHO-hM5 cells, Fluo-8 calcium fluorescence, ACh EC80. inhibition, % at 3 µM. 360,000 tested, 0.59% active. AID 624040;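 active means inhibition above a per-plate cutoff, the mean of that plate's test compounds plus 3 SD, cut at about 27% in these data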;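 further: 0% = acetylcholine EC80 with DMSO and 100% = DMSO without agonist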
M5 ag = CHRM5 agonism in calcium assay. P08912. CHO-K1 hM5 cells, Fluo-8 calcium fluorescence; 0% DMSO wells, 100% maximal acetylcholine response. activation, % at 3 µM. 360,000 tested, 0.19% active. AID 624037;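 active means activation above the run's mean over test compounds plus 3 SD, cut at about 23% in these data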;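 further: signal is peak over basal fluorescence ratio across the kinetic read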
M4 antag = blocks acetylcholine activation of human M4 receptor. CHO-hM4 cells, ACh EC80, Fluo-8 calcium fluorescence. inhibition, % at 3 µM. 360,000 tested, 0.73% active. AID 624125;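 active means inhibition above its plate's cutoff, the mean inhibition of sample wells plus 3 SD, cut at about 27% in these data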;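 further: 0% = acetylcholine EC80 with DMSO and 100% = DMSO without agonist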
M5 PAM = CHRM5 positive allosteric modulation; activation, % at 3 µM; 360,000 tested, 0.3% active; P08912; CHO-K1 hM5, Fluo-8 calcium, ACh EC20 PAM; 0% = ACh EC20, 100% = ACh EC100;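 active means activation above the run cutoff, the mean activation of all test compounds plus 3 SD, cut at about 18% in these data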
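Probe or stimulus: acetylcholine, EC20 level; Assay system: human M5 receptor in CHO-K1 cells; Schedule: compound preincubation 140 s before EC20 acetylcholine addition; Technique: intracellular calcium via Fluo-8 fluorescence; Dosing: single-point, 3 µM nominal; Read-out basis: percent activation from peak-over-basal fluorescence ratio, scaled EC20-to-EC100 acetylcholine; Repeats: one well per compound, no replicates.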
* = called active by the depositor.

SMILES	CHRM4 agonist	M4 PAM	M5 antag	M5 ag	M4 antag	M5 PAM
CCc1ccc(S(=O)(=O)Nc2c(C)nc3nc[nH]n3c2=O)cc1	2	5	4	8	-10	38*
CCCn1nc(C(=O)NNC(=O)C2CSC3(C)CCC(=O)N23)c2ccccc2c1=O (stereo not drawn)	2	7	5	2	3	2
CC1CCCC(C)N1C(=O)COC(=O)c1cccnc1Cl (stereo not drawn)	2	1	3	0	1	1
CSc1ccc(C=NNc2ccc(S(=O)(=O)Nc3ccccc3C(=O)O)cc2[N+](=O)[O-])cc1	0	0	7	3	1	3
CCSC1=NSC2=NC(=O)/C(=C\c3coc4ccccc4c3=O)C(=N)N12	63*	-22	63*	51*	38*	-21
Cc1ccc(NC(=O)c2cc([N+](=O)[O-])ccc2N2CCOCC2)cc1S(=O)(=O)N(C)C	6	-44	-2	-16	49*	1
Nc1cccc(-c2csc(-n3ncc(C(=O)O)c3C(F)(F)F)n2)c1	0	17*	-2	-1	-7	7
C=CCn1c(C)cc(C(=O)CSc2nc3ccccc3[nH]2)c1C	29	-15	20	11	29*	-23
COc1ccc(/C=C2\SC(=S)N(CC(=O)OCC(=O)Nc3ccc(C)cc3Cl)C2=O)cc1	0	13	-1	4	-15	12
CC(=O)c1cccc(NC(=O)c2cccc3c(-c4cccnc4)coc23)c1	20	-7	19	6	12	-15
CCOc1ccc(NS(=O)(=O)c2cc(OCC(N)=O)c(C)cc2Cl)cc1	2	27*	6	4	4	7
CC(=O)c1sc2nc(C)cc(C)c2c1N	0	23	1	2	-5	-4
COc1ccc(OC)c(-c2nnc3n2N=C(c2ccc(OC(F)F)c(OCC4CC4)c2)CS3)c1	1	-13	21	-9	28*	-40
CCOC(=O)C1CCN(CC(=O)Nc2cc(S(=O)(=O)N3CCOCC3)ccc2C)CC1	2	5	-6	2	-10	19*
CCOC(=O)N1CCN(C(=O)c2ccc3nc(N4CCC(C)CC4)sc3c2)CC1	2	16*	-2	3	-2	4
Cc1occc1C(=O)N1CCCC(CCC(=O)NCc2ccc(F)c(F)c2)C1 (stereo not drawn)	2	2	2	-2	-7	3
CCN(Cc1ccccc1)C(=O)C1CCN(C(=O)Nc2ccccc2)CC1	2	2	18	-1	3	-7
Cc1c(-c2ccccc2)[n+](=O)c(-c2ccc(Cl)cc2)c(C)n1[O-]	16	0	30*	-2	-2	-11
COc1ccc(NC(=O)c2cccnc2Nc2ccc(OC)cc2)cc1	2	-17	4	-4	52*	0
Cc1cc(C(=O)COc2cccnc2[N+](=O)[O-])c(C)n1Cc1cccs1	15	-12	18	5	11	-15
O=C(NNS(=O)(=O)c1ccc([N+](=O)[O-])cc1)C(=O)Nc1cccc(C(=O)O)c1	1	19*	-7	-2	-9	6
CN(C)C(=O)C(=O)c1cccn1-c1ccccc1C#N	1	1	11	-3	-10	-6
NC(=O)C(CCc1nc2ccccc2[nH]1)NS(=O)(=O)c1ccccc1 (stereo not drawn)	0	2	-3	1	-17	4
CCCCCCCC(O)CC(CC1CCCCC1)C(=O)NN (stereo not drawn)	1	34*	-4	-4	15	13
Cc1ccc(NC(=O)CCc2c(C)[nH]c(=O)c(C#N)c2C)cc1	0	-4	3	-3	7	0
COC(=O)[C@]12CCCCC=C1N(Cc1ccccc1)C(=O)[C@H](CC(=O)NCC1CCCCC1)C2	7	-3	2	0	2	-10
CCCCCCCCCCOC(=O)Cn1c(COc2cccc(C)c2)[n+](C)c2ccccc21	0	-13	19	-25	38*	-20
C#CCN(C)CC/C=C1\c2ccccc2CSc2ccccc21	-2	-15	37*	-15	32*	-41
CCNS(=O)(=O)c1ccc(CCC(=O)NCc2ccccn2)cc1	2	1	12	-3	-3	-4
